Rows were chosen to be rich in hits. Some 3.4% of all compounds tested hit in one or more screens of this group.
CHT inh: inhibitors of human choline transporter CHT; Q9GZV3; CHT-expressing cells, membrane potential dye, choline response; hits give low values; B-score at 10 µM; 310,000 compounds, 0.86% hits;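 active = B-score over 3 SD under the library average, and starting fluorescence ratio not unusually high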;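 note: choline stimulus applied at its EC90 after an EC20 pre-addition; B-score computed on integrated fluorescence ratio after choline addition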
Target sequence (Q9GZV3 whole entry, looked up): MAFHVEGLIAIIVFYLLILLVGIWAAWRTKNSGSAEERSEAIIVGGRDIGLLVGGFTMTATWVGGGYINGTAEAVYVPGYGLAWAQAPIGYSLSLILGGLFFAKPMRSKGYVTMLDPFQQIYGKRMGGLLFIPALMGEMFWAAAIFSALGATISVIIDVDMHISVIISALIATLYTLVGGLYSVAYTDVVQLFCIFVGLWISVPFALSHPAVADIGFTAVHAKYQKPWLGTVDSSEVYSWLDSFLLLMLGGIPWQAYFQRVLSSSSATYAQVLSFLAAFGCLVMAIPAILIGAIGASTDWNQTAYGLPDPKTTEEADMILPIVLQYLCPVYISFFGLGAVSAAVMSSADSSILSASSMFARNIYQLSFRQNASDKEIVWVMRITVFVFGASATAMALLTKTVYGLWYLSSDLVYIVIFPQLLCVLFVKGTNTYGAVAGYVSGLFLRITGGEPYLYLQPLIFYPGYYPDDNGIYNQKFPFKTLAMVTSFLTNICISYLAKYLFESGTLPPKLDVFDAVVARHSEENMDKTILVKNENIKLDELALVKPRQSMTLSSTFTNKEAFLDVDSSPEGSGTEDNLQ
IMP-1 inhibitor: inhibitors of Pseudomonas aeruginosa IMP-1 metallo-beta-lactamase | purified IMP-1, nitrocefin hydrolysis, epi-absorbance fluorescence | inhibition, % at 5.6 µM | 290,000 compounds, 0.45% hits | AID 1556;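 active = inhibition above the mean plus 3 SD of all compounds in the same screening run, cut at about 4.5% in these data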
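System: purified IMP-1 / Input: IMP-1 dispensed at 0.2 nM / Medium: 50 mM HEPES pH 7.1, 50 µM ZnSO4, 0.05% Brij 35 / Timing: 15 min enzyme–compound preincubation, then 25 min nitrocefin reaction, 25 °C / Technique: plate fluorescence quenching by hydrolysis product, ex 480/em 530 nm / Repeats: singlicate testing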
VIM-2 inh: inhibitors of Pseudomonas aeruginosa VIM-2 metallo-beta-lactamase. purified VIM-2, nitrocefin hydrolysis, epi-absorbance fluorescence. inhibition, % at 5.6 µM. 290,000 compounds, 0.89% hits. AID 1527;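 active = inhibition above the mean of all tested compounds plus 3 SD, cutoff set per screening run, cut at about 7.5% in these data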;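 note: red hydrolysis product quenches plate fluorescence so inhibitors raise well fluorescence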
CHT PAM: allosterically activates the human high affinity choline transporter. Q9GZV3. CHT-expressing cells, membrane potential dye, choline EC20; hits give high values; LV-AA mutant CHT in HEK293 cells. B-score at 10 µM. 310,000 compounds, 0.49% hits;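 active = initial fluorescence not abnormally high and integrated response B-score, plate-corrected, over 3 SD above library mean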
ANO1 block: blocks the mouse calcium-activated chloride channel TMEM16A; HEK293 TMEM16A/YFP iodide influx fluorescence, ionomycin; normalized B-score (activity score, 25-100; higher = stronger inhibition) at 10 µM; 310,000 compounds, 1.2% hits; AID 588511;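 active = ratio plate-corrected score three or more library SD toward inhibition, starting fluorescence score within five deviations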;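 note: score derived from kinetic fluorescence span divided by baseline fluorescence per well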
TMEM16A act: activates or potentiates the mouse TMEM16A chloride channel. Q8BHY3. HEK293 TMEM16A/YFP-H148Q/I152L, iodide quench fluorescence; hits give low values. B-score at 10 µM. 340,000 compounds, 0.3% hits. AID 623877;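 active = fluorescence-ratio B-score plate-corrected deviation score at least 3 library SD below zero, with starting fluorescence score within 5 deviations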;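 note: channel opened by trigger with iodide after compound preincubation; score built on the fluorescence ratio of max minus min over baseline; more negative score means more quench and so TMEM16A activation or potentiation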
Numbers stand for hits; 0 = inactive; - = no result shown.

SMILES	CHT inh	IMP-1 inhibitor	VIM-2 inh	CHT PAM	ANO1 block	TMEM16A act
C=CCC1(Cc2ccsc2)C(=O)NC(=O)NC1=O	-	-	-	-	-	0
C[C@]12CCC3C(CC[C@@H]4[C@H]5O[C@H]5CC[C@]34C)C1CC[C@@H]2O (stereo not given in full)	-	-	-	-	-	0
CC1Oc2cc3c(-c4c(O)cc(O)c5c(O)c6c(cc45)OC(C)C(C)C6=O)c(O)cc(O)c3c(O)c2C(=O)C1C (stereo not given)	0	0	0	0	0	-9.1
Cn1c(=O)c2c(nc(-c3ccc(N(CCCl)CCCl)cc3)n2C)n(C)c1=O	-	-	-	-	-	0
CC(O)C1C=CC=CC(=O)OC2CC3OC4C5OC5(C)C(O)CC4(COC(=O)C(O)C(C)CCO1)C2(C)C31CO1 (stereo not given)	-	-	-	-	-	0
O=P(O)(O)Cc1c(Cl)cccc1Cl	0	0	12	0	0	0
Cc1cc(OC(=O)c2cccs2)c2c3c(c(=O)oc2c1)CCCC3	0	0	0	0	0	0
CCC(=NCCCN(CC)CC)c1c(O)n(C2CCCCC2)c(=O)[nH]c1=O	0	0	0	0	100	0
Cc1ccc(N2C(=O)NC(=O)/C(=C\c3cc(C)n(-c4ccc(C(=O)O)cc4)c3C)C2=O)cc1	0	0	0	0	0	0
Cc1ccccc1-[n+]1c(-c2ccccc2)cc(-c2ccccc2)cc1-c1ccccc1	0	-	-	7.5	100	0
CCOc1ccccc1C1SCC(=O)Nc2c1c(=O)[nH]n2C(CC)CC (stereo not given)	0	0	11	0	0	0
Nc1ccccc1-[n+]1c(-c2ccccc2)cc(-c2ccccc2)cc1-c1ccccc1	0	0	0	0	0	-9
CSc1ccc(C(=O)C2CCCN(Cc3cc4ccccc4[nH]3)C2)cc1 (stereo not given)	0	0	0	0	25	0
Cc1cccc(NP(=O)(Oc2ccccc2)Oc2ccccc2)c1C	0	0	0	0	0	0
Cc1cc(OC(C)C(=O)NCc2cccnc2)c2c3c(c(=O)oc2c1)CCC3 (stereo not given)	0	0	8.4	0	0	0
COC(=O)C1C2c3ccccc3C(c3ccccc32)C1C(=O)OC (stereo not given)	0	0	0	0	0	-8.8
CCOC(=O)c1cnc(SCc2ccc(Cl)c(Cl)c2)nc1N1CC1	-	-	-	-	-	0
CN1C(=O)C(=Cc2ccc(N3CCOCC3)o2)C(=O)N(C)C1=S	0	0	0	0	0	0
O=[N+]([O-])c1cccc(NP(=O)(N2CC2)N2CC2)c1	-	-	-	-	-	0
CC1CCN(S(=O)(=O)c2ccc(NN=C(C#N)C#N)cc2)CC1	0	0	0	0	100	-
Cc1ccc(N2C(=O)NC(=O)/C(=C\c3ccoc3)C2=O)cc1	0	0	0	0	0	-4.6
COC(=O)C12CCc3c(ccc4cc(OC)ccc34)C1=CC(=O)C2 (stereo not given)	-	-	-	-	-	0
Brc1ccc(-[n+]2c(-c3ccccc3)cc(-c3ccccc3)cc2-c2ccccc2)cc1	0	-	-	12	100	0
COCCCNC(=O)c1c(N)n(Cc2ccco2)c2nc3ccccc3nc12	0	0	0	0	0	0
COC(=O)C1C=C2c3cccc4[nH]cc(c34)CC2N(C)C1 (stereo not given)	-	6.8	0	-	-	-
SMILES	CHT inh	IMP-1 inhibitor	VIM-2 inh	CHT PAM	ANO1 block	TMEM16A act
O=[N+]([O-])c1ccc(OP(=O)(O)Oc2ccc([N+](=O)[O-])cc2)cc1	-	-	-	-	-	0
CC1CCCCC12C(=O)NC(=O)NC2=O (stereo not given)	-	-	-	-	-	0
Cc1ccc(-c2cc(-c3ccccc3)cc(-c3ccccc3)[n+]2-c2ccc(C(=O)O)cc2)cc1	0	-	-	0	0	0
Cc1ccc(C[n+]2c(-c3ccc(C)cc3)cc(-c3ccc(C)cc3)cc2-c2ccc(C)cc2)cc1	0	-	-	8.7	100	0
NP(=O)(Oc1ccc(Cl)cc1)Oc1ccc(Cl)cc1	0	7.7	0	0	0	0
Clc1cccc(N2CCNCC2)n1	0	0	0	0	0	0
N#CC(C#N)=NNc1ccc(S(N)(=O)=O)cc1	0	0	0	0	0	0
CNc1ccc2nc3ccccc3[n+](C)c2c1	0	0	8.0	0	0	-5
CC1(C)C[C@H]2C=C(C=O)[C@]3(C=O)C[C@]3(C)[C@H]2C1	0	0	0	0	100	0
Cc1cc(/C=C2\C(=O)NC(=O)N(c3ccc(Cl)cc3)C2=O)c(C)n1-c1sc2c(c1C#N)CCCC2	0	5.3	0	0	0	0
C=CCn1c(O)c(C(C)=NC2CCN(Cc3ccccc3)CC2)c(=O)[nH]c1=O	0	0	8.7	0	0	0
CC1(C)OC(c2ccccc2)=C/C(=C/C=C2C(=O)NC(=O)NC2=O)O1	0	4.6	0	0	0	0
CC(C)OC(=O)C1C2c3ccccc3C(c3ccccc32)C1C(=O)O (stereo not given)	0	0	0	0	0	0
CCCCCCCn1c(=O)c(C(=O)Nc2cnccn2)c(O)c2ccccc21	0	0	0	0	0	0
CC(=O)c1ccc2c(c1)C1C(Cl)C(Sc3ccccc3[N+](=O)[O-])CC1C(c1ccccc1)N2 (stereo not given)	0	5.7	0	0	0	0
Cc1oc2ccc(OC(=O)N(C)C)cc2c1C(=O)OC(C)C	0	0	0	0	0	0
COCCn1c(O)c(/C=N/NC(=O)CSC(=S)N2CCCC2)c(=O)[nH]c1=S	-	-	-	-	-	0
COc1ccc(-[n+]2c(-c3ccccc3)cc(-c3ccc(C)cc3)cc2-c2ccccc2)cc1	0	0	0	0	100	0
ClC1=C(Cl)C2(Cl)C3C(Cl)C=CC3C1(Cl)C2(Cl)Cl (stereo not given)	-	-	-	-	-	-16
O=C(c1cc2c(s1)CCCCCC2)N1CCC2(CC1)OCCO2	0	0	0	0	0	0
CCCCCn1c(=O)c(C(=O)Nc2cnccn2)c(O)c2ccccc21	0	0	0	0	0	-6.5
CC(=O)c1ccc2c(c1)C1C(Cl)C(Sc3ccccc3[N+](=O)[O-])CC1C(c1ccccc1[N+](=O)[O-])N2 (stereo not given)	0	0	0	0	0	0
CCOP(=O)(NC(C)C)Oc1ccc(SC)c(C)c1 (stereo not given)	-	-	-	-	-	0
CCCC(C)n1[nH]c(=O)c2c1NC(=O)CSC2c1ccccc1 (stereo not given)	0	0	0	0	0	0
C[N+]12CCC(CC1)C(C(O)(c1ccccc1)c1cccs1)C2 (stereo not given)	0	12	0	0	0	0
CCN1C(=O)C(=Cc2ccc(N3CCOCC3)o2)C(=O)N(CC)C1=S	0	0	0	0	0	-5.5

Screening results (PubChem)
